From ChEMBL document CHEMBL4118152, “Discovery of Potent and Selective Periphery-Restricted Quinazoline Inhibitors of the Cyclic Nucleotide Phosphodiesterase PDE1” (J Med Chem, 2018)
pIC50: −log10 of the molar value.

Columns and labels:
[1] = target: Dual specificity calcium/calmodulin-dependent 3',5'-cyclic nucleotide phosphodiesterase 1B (Homo sapiens, UniProt Q01064); experiment: Inhibition of full length recombinant human PDE1B1 using 3',5'-[3H]cAMP as substrate after 30 mins by scintillation proximity assay
Summary of the method: (§1)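 Enzymes were human except PDE6A, which was bovine. Each was assayed with cAMP or cGMP substrate, as appropriate to the enzyme, at concentrations below 1/3 of Km. IC50 values are mean ± SEM from n = 3 or more.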

[2] = target: Dual specificity calcium/calmodulin-dependent 3',5'-cyclic nucleotide phosphodiesterase 1C (Homo sapiens, UniProt Q14123); experiment: Inhibition of full length recombinant human PDE1C using 3',5'-[3H]cAMP as substrate after 30 mins by scintillation proximity assay
Summary of the method: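 Human recombinant enzymes; substrate held below 1/3 of Km. IC50 reported as mean ± SEM of at least 3 determinations.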

[3] = target: High affinity cGMP-specific 3',5'-cyclic phosphodiesterase 9A (Homo sapiens, UniProt O76083); experiment: Inhibition of full length recombinant human PDE9A1 using 3',5'-[3H]cGMP as substrate after 30 mins by scintillation proximity assay; summary of the method: as §1
[4] = target: cAMP and cAMP-inhibited cGMP 3',5'-cyclic phosphodiesterase 10A (Homo sapiens, UniProt Q9Y233); experiment: Inhibition of full length recombinant human PDE10A1 using 3',5'-[3H]cAMP as substrate after 30 mins by scintillation proximity assay; summary of the method: as §1
Homo sapiens [5] = species on record: Homo sapiens; experiment: Selectivity ratio of IC50 for full length recombinant human PDE1C to IC50 for full length recombinant human PDE1B1
Summary of the method: (§2)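 IC50s were measured against recombinant PDEs, all human except PDE6A (bovine). Each enzyme was given its appropriate cAMP or cGMP substrate at below 1/3 of its Km. IC50s are the mean of n = 3 or more. The selectivity ratio is the IC50 for the other PDE divided by the IC50 for PDE1B1 or PDE1A.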

Homo sapiens [6] = species on record: Homo sapiens; experiment: Selectivity ratio of IC50 for full length recombinant human PDE11A4 to IC50 for full length recombinant human PDE1B1; summary of the method: as §2
Homo sapiens [7] = species on record: Homo sapiens; experiment: Selectivity ratio of IC50 for full length recombinant human PDE2A1 to IC50 for full length recombinant human PDE1A; summary of the method: as §2
Homo sapiens [8] = species on record: Homo sapiens; experiment: Selectivity ratio of IC50 for full length recombinant human PDE10A1 to IC50 for full length recombinant human PDE1A; summary of the method: as §2
[9] = Fraction unbound in Wistar Hannover rat plasma at 1 mg/kg, sc measured at 4 hrs post dose by LC-MS/MS analysis; type: ADME, organism-based; conditions: in vivo
[10] = Fraction unbound in Wistar Hannover rat brain at 1 mg/kg, sc measured at 2 hrs post dose by LC-MS/MS analysis; type: ADME, organism-based; conditions: in vivo
[11] = Ratio of drug uptake in cerebrospinal fluid to fraction unbound in plasma in Wistar Hannover rat at 1 mg/kg, sc measured at 0.5 hrs post dose by LC-MS/MS analysis; type: ADME, organism-based, CSF/Plasma; conditions: in vivo
[12] = target: 5-hydroxytryptamine receptor 2A (Homo sapiens) (UniProt P28223); experiment: Inhibition of human 5-HT2A receptor at 10 uM relative to control
[13] = target: 5-hydroxytryptamine receptor 3A (Homo sapiens) (UniProt P46098); experiment: Inhibition of human 5-HT3 receptor at 10 uM relative to control
[14] = target: Adenosine receptor A1 (Homo sapiens) (UniProt P30542); experiment: Inhibition of human adenosine A1 receptor at 10 uM relative to control
[15] = target: Cholecystokinin receptor type A (Homo sapiens) (UniProt P32238); experiment: Inhibition of human cholecystokinin CCK1 receptor at 10 uM relative to control
[16] = target: Prostaglandin G/H synthase 2 (Homo sapiens) (UniProt P35354); experiment: Inhibition of recombinant human cyclooxygenase 2 using arachidonic acid/ADHP as substrate at 10 uM after 5 mins by Fluorimetric method relative to control
[17] = target: D(4) dopamine receptor (Homo sapiens) (UniProt P21917); experiment: Inhibition of dopamine D4 receptor (unknown origin) at 10 uM relative to control
[18] = target: Sodium-dependent noradrenaline transporter (Homo sapiens) (UniProt P23975); experiment: Inhibition of human norepinephrine transporter at 10 uM relative to control
[19] = target: Cysteinyl leukotriene receptor 1 (Homo sapiens) (UniProt Q9Y271); experiment: Inhibition of human leukotriene D4 receptor at 10 uM relative to control
Rattus norvegicus = species on record: Rattus norvegicus; experiment: Inhibition of rat brain GABA transporter assessed as [3H]GABA uptake at 10 uM after 30 mins by scintillation counting analysis relative to control
[20] = target: Glutamate receptor ionotropic, kainate (Rattus norvegicus) (UniProt P22756+Q01812+P42260+P42264+Q63273); experiment: Inhibition of rat brain Glutamate receptor, ionotropic kainate assessed as [3H]kainic acid uptake at 10 uM after 60 mins by scintillation counting analysis relative to control
CYP2D6 = CYP2D6 (Homo sapiens, UniProt P10635); experiment: Inhibition of CYP2D6 (unknown origin) at 10 uM relative to control; type: ADME
CYP2D6, sequence (P10635 whole entry): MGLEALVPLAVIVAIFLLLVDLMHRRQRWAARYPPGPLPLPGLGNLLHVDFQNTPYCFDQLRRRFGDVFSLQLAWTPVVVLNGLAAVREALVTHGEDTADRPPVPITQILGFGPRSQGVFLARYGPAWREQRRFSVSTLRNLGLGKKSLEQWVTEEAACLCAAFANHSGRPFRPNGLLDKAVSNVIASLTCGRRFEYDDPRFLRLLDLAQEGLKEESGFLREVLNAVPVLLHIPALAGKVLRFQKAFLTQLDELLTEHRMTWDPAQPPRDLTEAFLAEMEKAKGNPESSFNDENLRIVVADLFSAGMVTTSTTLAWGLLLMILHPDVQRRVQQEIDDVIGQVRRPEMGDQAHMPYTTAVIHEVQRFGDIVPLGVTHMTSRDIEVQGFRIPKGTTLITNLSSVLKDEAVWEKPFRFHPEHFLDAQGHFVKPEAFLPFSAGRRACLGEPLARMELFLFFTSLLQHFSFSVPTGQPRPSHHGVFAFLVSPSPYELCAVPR

Cholecystokinin receptor type A (Homo sapiens), sequence (P32238 whole entry): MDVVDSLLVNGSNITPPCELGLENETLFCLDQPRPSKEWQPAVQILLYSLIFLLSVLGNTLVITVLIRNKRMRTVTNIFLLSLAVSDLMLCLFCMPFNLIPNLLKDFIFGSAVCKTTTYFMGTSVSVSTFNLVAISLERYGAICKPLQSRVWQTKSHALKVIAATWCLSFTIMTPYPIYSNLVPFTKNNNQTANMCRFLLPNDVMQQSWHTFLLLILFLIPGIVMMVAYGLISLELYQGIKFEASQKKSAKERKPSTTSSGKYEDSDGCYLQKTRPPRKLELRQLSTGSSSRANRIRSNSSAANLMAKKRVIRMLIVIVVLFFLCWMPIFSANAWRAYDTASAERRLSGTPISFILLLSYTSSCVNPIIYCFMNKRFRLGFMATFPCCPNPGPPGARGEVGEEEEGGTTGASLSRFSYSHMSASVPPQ
cAMP and cAMP-inhibited cGMP 3',5'-cyclic phosphodiesterase 10A, sequence (Q9Y233 whole entry): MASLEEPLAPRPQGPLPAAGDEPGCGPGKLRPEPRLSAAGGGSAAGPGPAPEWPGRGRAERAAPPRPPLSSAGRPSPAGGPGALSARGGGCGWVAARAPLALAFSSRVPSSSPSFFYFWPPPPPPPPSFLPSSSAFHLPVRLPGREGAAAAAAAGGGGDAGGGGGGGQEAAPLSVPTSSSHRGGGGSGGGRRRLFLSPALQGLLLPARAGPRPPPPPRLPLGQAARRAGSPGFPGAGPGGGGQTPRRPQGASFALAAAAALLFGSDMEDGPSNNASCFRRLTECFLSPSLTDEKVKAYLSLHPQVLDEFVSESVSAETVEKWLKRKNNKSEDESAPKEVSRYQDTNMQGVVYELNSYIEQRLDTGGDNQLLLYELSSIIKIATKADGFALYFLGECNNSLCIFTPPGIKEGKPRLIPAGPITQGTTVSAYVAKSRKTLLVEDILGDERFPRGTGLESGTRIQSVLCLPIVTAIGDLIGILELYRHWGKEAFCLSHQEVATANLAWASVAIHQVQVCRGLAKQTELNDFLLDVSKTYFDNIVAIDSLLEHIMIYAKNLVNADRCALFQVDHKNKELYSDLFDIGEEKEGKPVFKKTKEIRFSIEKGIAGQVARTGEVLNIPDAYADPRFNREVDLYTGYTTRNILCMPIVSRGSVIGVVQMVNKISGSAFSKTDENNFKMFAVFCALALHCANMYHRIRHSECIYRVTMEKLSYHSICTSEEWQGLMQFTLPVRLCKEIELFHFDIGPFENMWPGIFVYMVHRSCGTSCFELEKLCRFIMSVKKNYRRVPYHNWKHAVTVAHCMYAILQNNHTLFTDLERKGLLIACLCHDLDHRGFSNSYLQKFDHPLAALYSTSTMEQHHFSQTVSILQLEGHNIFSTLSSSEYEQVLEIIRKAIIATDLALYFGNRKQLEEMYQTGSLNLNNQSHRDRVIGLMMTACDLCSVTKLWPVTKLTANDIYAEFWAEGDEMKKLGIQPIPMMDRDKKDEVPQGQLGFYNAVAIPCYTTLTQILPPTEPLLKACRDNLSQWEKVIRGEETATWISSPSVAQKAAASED
Dual specificity calcium/calmodulin-dependent 3',5'-cyclic nucleotide phosphodiesterase 1C, sequence (Q14123 whole entry): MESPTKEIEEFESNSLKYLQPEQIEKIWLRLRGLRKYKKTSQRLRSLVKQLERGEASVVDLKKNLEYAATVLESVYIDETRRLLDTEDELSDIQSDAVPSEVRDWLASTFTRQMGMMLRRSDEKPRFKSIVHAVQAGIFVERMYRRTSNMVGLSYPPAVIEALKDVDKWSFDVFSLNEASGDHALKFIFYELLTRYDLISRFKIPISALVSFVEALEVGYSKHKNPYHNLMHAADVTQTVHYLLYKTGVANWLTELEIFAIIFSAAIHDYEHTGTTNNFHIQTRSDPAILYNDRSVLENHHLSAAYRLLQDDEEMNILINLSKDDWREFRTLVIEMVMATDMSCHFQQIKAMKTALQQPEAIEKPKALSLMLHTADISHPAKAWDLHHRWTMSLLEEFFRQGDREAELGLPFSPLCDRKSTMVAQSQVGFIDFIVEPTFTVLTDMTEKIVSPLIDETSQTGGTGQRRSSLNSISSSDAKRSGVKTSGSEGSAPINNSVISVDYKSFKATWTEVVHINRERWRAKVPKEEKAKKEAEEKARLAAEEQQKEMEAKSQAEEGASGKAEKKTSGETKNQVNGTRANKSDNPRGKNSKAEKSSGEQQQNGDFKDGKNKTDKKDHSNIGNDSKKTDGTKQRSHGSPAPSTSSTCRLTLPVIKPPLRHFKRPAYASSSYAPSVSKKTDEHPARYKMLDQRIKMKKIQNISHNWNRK
Prostaglandin G/H synthase 2 (Homo sapiens), sequence (P35354 whole entry): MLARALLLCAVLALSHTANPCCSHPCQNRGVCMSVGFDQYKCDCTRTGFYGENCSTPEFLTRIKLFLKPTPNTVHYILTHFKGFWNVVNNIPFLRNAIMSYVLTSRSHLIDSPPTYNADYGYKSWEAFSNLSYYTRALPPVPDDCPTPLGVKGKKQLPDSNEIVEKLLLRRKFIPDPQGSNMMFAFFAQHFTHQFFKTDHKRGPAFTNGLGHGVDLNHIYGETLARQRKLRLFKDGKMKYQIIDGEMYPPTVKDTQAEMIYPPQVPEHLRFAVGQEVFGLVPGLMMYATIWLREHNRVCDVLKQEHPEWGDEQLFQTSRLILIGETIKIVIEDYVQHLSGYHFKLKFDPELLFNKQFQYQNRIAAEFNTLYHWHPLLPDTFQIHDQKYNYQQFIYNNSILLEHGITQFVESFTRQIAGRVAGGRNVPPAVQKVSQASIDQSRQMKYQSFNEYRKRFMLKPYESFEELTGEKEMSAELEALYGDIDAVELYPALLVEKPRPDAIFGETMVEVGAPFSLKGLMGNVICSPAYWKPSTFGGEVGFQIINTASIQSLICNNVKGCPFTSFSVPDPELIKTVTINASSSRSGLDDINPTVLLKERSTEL
5-hydroxytryptamine receptor 3A (Homo sapiens), sequence (P46098 whole entry): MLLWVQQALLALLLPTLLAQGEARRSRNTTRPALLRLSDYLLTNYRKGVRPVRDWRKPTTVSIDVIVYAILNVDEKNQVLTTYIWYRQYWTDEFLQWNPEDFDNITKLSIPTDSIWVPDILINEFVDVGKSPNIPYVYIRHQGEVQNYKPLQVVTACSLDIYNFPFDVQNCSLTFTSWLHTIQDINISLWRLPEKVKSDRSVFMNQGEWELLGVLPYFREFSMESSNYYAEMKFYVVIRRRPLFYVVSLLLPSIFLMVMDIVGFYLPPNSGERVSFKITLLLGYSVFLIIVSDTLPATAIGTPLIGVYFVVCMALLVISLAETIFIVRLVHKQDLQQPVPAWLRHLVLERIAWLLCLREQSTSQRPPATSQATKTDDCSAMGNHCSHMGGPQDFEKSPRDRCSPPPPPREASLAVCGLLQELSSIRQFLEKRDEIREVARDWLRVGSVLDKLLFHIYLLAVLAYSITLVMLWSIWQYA
5-hydroxytryptamine receptor 2A (Homo sapiens), sequence (P28223 whole entry): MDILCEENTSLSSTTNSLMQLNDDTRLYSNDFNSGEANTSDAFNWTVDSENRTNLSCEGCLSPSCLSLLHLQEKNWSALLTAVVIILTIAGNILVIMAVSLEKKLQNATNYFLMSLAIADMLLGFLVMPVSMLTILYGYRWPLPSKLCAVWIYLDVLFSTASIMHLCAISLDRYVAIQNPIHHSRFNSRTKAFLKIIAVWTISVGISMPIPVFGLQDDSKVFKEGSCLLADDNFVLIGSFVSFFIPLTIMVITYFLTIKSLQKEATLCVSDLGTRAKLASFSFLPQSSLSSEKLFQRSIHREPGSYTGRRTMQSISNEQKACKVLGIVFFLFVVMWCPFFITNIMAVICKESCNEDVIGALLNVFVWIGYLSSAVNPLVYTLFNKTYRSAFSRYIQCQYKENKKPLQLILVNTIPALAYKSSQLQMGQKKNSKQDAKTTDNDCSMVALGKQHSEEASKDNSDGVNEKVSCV
Adenosine receptor A1 (Homo sapiens), sequence (P30542 whole entry): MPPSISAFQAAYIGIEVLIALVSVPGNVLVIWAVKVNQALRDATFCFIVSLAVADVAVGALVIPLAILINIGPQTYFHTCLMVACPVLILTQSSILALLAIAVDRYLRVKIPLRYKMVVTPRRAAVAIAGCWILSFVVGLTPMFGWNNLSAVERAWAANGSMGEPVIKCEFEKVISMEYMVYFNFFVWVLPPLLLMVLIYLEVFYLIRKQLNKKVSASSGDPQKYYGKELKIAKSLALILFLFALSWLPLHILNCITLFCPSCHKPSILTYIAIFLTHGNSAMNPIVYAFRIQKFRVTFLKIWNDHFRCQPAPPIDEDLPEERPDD
D(4) dopamine receptor (Homo sapiens), sequence (P21917 whole entry): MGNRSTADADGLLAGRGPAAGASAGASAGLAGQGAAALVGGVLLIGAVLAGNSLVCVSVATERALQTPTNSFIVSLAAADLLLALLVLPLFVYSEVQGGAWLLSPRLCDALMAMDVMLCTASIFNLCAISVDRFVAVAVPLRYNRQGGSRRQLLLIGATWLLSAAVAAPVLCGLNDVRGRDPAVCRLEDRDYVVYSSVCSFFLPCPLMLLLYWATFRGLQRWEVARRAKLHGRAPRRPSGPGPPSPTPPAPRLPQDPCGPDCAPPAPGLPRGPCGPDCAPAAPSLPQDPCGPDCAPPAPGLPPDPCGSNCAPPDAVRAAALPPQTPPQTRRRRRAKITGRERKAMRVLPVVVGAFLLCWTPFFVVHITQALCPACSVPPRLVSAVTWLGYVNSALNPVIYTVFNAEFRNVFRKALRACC

Compound `COc1ccc2c(N[C@@H](C)Cc3cc(C)[nH]n3)ncnc2c1OC` has a pIC50 [1] of 8.04, a pIC50 [2] of 7.42 and a pIC50 [3] of under 6.70. It also gave a pIC50 [4] of 6.39, a Ratio IC50 (Homo sapiens [5]) of 4.2 and a Ratio IC50 (Homo sapiens [6]) of 3740. For the same compound, the Ratio IC50 (Homo sapiens [7]) was 1130, the Ratio IC50 (Homo sapiens [8]) was 10 and the “Cp(f)” value [9] was 7 nM. For the same compound, the “Drug uptake(free)” value [10] was 2 nM, the Ratio [11] was 0.12 to 0.14 and the inhibition [12] was under 50%. The inhibition [13] was under 50%, the inhibition [14] was under 50% and the inhibition [15] was under 50%. It also gave an inhibition [16] of under 50%, an inhibition [17] of under 50% and an inhibition [18] of under 50%. For the same compound, the inhibition [19] was under 50%, the inhibition (Rattus norvegicus) was under 50% and the inhibition [20] was under 50%. For the same compound, the inhibition at 10 µM (CYP2D6) was under 50%.
